Measurements taken from ChEMBL document CHEMBL1139436, “Quantitative structure-activity relationship of sesquiterpene lactones as inhibitors of the transcription factor NF-kappaB” (J Med Chem, 2004).

How the values were obtained:
[1] = target: T1, Nuclear factor NF-kappa-B complex (Homo sapiens) (UniProt Q00653+P19838+Q04206); assay: (§1) Concentration required for complete inhibition of Nuclear factor kappa B DNA binding; format: protein-complex assay
In short: (§2)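 Jurkat T cells (RPMI 1640, 10% FCS, penicillin/streptomycin) pretreated 1 h with sesquiterpene lactone, first at 10, 20, 50, 100 μM, then 1–5 μM or 200–300 μM as needed. Stimulated 1 h with 200 U/mL TNF-α. Total extracts (Totex high-salt buffer) analysed by EMSA with ³²P-labeled NF-κB oligonucleotide, 25 min at room temperature. IC100 is the lowest tested level fully blocking binding; intermediate values assigned the higher level. Each experiment reproduced at least once.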

[2] = target: T1, Nuclear factor NF-kappa-B complex (Homo sapiens); assay: as §1; format: protein-complex assay; design: unit not given here; in short: as §2

T1 sequence (P19838 whole entry, looked up): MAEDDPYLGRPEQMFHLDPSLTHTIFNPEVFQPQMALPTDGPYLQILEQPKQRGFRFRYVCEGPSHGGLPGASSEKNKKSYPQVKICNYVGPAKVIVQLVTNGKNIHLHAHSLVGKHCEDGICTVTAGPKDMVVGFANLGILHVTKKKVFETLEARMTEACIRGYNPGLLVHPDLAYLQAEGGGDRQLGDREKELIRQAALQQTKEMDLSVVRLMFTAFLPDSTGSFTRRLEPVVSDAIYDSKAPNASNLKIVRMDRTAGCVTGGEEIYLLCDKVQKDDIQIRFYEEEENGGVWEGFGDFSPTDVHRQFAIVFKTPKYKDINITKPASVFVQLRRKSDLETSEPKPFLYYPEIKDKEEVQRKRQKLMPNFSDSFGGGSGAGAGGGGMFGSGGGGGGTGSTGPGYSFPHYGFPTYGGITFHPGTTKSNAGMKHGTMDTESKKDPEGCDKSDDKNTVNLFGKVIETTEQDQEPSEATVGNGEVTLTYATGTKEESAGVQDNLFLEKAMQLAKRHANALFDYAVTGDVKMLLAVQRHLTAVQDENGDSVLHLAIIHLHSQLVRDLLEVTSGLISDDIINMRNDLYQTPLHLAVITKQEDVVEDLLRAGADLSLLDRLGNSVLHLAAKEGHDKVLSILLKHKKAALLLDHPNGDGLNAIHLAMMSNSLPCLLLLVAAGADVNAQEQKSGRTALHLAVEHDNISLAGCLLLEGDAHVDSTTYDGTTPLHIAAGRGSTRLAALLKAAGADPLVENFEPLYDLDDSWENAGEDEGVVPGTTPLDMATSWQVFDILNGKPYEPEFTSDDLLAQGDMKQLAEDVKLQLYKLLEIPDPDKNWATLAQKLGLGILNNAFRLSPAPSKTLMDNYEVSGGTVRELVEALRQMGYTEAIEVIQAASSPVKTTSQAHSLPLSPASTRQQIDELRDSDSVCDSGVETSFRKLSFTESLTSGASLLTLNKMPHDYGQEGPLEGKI
T1 sequence (Q00653 whole entry, looked up): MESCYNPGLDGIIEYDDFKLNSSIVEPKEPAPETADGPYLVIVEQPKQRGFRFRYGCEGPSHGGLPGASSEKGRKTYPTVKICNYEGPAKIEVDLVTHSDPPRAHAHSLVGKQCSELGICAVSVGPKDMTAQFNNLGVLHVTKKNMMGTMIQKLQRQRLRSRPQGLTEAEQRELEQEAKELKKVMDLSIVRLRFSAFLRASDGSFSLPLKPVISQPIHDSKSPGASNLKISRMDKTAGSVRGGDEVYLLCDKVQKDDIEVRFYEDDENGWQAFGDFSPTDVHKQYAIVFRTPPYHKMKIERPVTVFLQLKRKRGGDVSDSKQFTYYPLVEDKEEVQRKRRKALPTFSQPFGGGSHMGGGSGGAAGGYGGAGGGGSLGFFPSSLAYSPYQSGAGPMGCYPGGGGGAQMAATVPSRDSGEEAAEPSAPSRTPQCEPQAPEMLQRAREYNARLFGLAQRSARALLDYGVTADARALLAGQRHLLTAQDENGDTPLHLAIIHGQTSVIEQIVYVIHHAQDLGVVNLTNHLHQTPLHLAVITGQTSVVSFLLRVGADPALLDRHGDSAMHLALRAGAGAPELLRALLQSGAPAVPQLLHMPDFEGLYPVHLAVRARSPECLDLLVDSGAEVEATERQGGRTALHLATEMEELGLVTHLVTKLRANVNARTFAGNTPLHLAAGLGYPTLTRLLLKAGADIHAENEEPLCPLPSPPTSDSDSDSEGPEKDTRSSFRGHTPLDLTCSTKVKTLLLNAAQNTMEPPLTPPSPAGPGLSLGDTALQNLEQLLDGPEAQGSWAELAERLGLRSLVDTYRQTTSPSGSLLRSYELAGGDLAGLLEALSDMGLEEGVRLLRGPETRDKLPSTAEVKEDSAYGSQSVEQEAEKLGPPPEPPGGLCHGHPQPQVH
T1 sequence (Q04206 whole entry, looked up): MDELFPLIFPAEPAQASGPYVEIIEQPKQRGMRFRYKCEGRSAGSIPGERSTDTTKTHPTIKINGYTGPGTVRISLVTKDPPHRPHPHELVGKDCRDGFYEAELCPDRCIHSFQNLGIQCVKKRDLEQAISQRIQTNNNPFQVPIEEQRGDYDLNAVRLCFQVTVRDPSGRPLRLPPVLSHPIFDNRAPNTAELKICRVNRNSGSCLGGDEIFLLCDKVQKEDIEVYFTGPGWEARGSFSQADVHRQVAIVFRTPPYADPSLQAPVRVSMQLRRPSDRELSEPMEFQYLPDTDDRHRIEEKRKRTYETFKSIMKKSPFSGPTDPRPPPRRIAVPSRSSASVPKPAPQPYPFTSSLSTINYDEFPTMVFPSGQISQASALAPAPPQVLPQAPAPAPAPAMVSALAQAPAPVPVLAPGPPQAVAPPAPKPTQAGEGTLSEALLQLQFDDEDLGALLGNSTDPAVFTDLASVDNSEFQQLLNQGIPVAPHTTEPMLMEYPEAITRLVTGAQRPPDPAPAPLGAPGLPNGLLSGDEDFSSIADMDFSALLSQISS

SMILES	IC100 [1] [µM]	pIC100 [2]
C[C@@H]1C[C@H]2OC(=O)[C@@H](C)[C@H]2[C@H](O)[C@]2(C)C(=O)C=C[C@@H]12	200	–
C=C1C(=O)O[C@H]2C/C(CO)=C\CC/C(COC(=O)C(C)C)=C\C[C@H]12	50	-1.69
C=C1C(=O)O[C@@H]2C[C@H](C)C3=C(C[C@H]12)[C@@H](C)CC3=O	20	-1.3
C=C1C(=O)O[C@@H]2/C=C(/C)[C@H](OC(C)=O)C/C=C(/C)CC[C@@H]12	50	-1.69
C=C1C(=O)O[C@]23C[C@H]1CCC(COC(C)=O)=C2C(=O)C=C3C	100	–
C=C1C(=O)C=C2[C@H]1C[C@@H]1C(=C)C(=O)O[C@@H]1C[C@@H]2C	10	-1
C=C1C(=O)O[C@H]2C3=C(C(=O)C[C@@H]3C)[C@@H](C)CC[C@@H]12	20	-1.3
C=C1C(=O)O[C@@H]2C[C@@H](C)[C@@H]3CCC(=O)[C@@]3(C)C[C@H]12	50	–
C=C(C)C(=O)O[C@@H]1C[C@@]2(C)OC(=CC2=O)/C(C)=C\[C@H]2OC(=O)C(=C)[C@@H]21	10	-1
C=C1C(=O)O[C@@H]2[C@H]3C(C)=CC[C@H]3[C@](C)(O)C[C@H](O)[C@@H]12	100	-2
C=C1C(=O)O[C@@H]2/C=C(/C)CC/C=C(/C)CC[C@@]12O	10	-1
C=C1C(=O)O[C@H]2/C=C(\C)[C@@H](O)CC/C(C)=C/C[C@H]12	200	-2
C=C1C(=O)O[C@@H]2C[C@@]3(C)[C@H](OC(C)=O)CC[C@](O)(COC(=O)C(C)C)[C@@H]3C[C@H]12	100	–
C=C1[C@H](O)C[C@@H](O)[C@]2(C)CC[C@H]3C(=C)C(=O)O[C@@H]3[C@@H]12	200	–
C=C1[C@@H]2[C@H]3OC(=O)C(=C)[C@@H]3CCC(=C)[C@@H]2C[C@@H]1OC(=O)C=C(C)C	200	-2.3
C=C(C)C(=O)O[C@@H]1/C=C(\C=O)CCC[C@@]2(CO2)[C@H](O)[C@H]2OC(=O)C(=C)[C@@H]21	5	-1
C=C1C(=O)O[C@@H]2C[C@H](C)C3=CC(=O)[C@H](C)[C@@H]3C[C@H]12	50	-1.69
C=C1C(=O)O[C@]23C[C@H]1CCC(CO)=C2C(=O)C=C3C	50	–
C=C(C)C(=O)O[C@@H]1C=C(C=O)CCCC(=C)[C@H](O)[C@H]2OC(=O)C(=C)[C@@H]21	10	-1
C=C1C(=O)OC2C[C@@H](C)[C@@H]3C=CC(=O)[C@@]3(C)[C@H](O)[C@H]12 (single isomer, unassigned)	20	–
C=C(C)C(=O)O[C@H]1[C@@H]2[C@H](C)C(=O)O[C@@H]2C[C@@H](C)[C@@H]2C=CC(=O)[C@]21C	100	–
C=C1C(=O)O[C@H]2C[C@]3(C)O[C@@H]3C[C@@H](OC(C)=O)C3=C[C@@H](OC3=O)[C@H]12	10	-1
C=C1C(=O)O[C@@H]2/C=C(/C)[C@]3(O)O[C@@](C)(C[C@@H]3OC)C[C@@H](OC(=O)C(C)C)[C@@H]12	200	-2.3
C=C(C)C(=O)O[C@H]1C[C@@]2(C)OC(=CC2=O)C(=C)[C@@H](O)[C@H]2OC(=O)C(=C)[C@@H]21	10	-1
C=C1C(=O)O[C@@H]2/C=C(/C)CC/C=C(/C)C[C@@H](OC(=O)C=C(CO)CO)[C@@H]12	20	-1
C=C1C(=O)O[C@@H]2C[C@@]3(C)[C@H](O)CC[C@](O)(COC(=O)C(C)C)[C@@H]3C[C@H]12	200	–
C=C1C(=O)O[C@@H]2/C=C(/C)C3=CC(=O)[C@@](C)(C[C@@H](OC(=O)/C(C)=C\C)[C@@H]12)O3	5	-0.39

SMILES	IC100 [1] [µM]	pIC100 [2]
C=C1C(=O)O[C@@H]2C[C@@]3(C)CC(=O)C(OC(C)=O)=C(C)C3C[C@H]12 (stereo not given in full)	100	–
C=C1C(=O)O[C@@H]2/C=C(/C)CC/C=C(/C)CC[C@@H]12	50	–
C=C1C(=O)O[C@H]2[C@H]1[C@@H](OC(=O)/C(C)=C/C)C/C(C)=C\[C@@]1(OC)C=C(C)[C@@H]2O1	10	-1
C=C1C(=O)C=C2[C@H]1C[C@@H]1C(=C)C(=O)O[C@H]1C[C@@H]2C	5	-0.69
C=C1C(=O)O[C@@H]2[C@H]3C(C)=CC(=O)C3=C(C)CC[C@@H]12	50	–
C=C1[C@@H]2[C@H]3OC(=O)C(=C)[C@@H]3CCC(=C)[C@@H]2C[C@@H]1OC(C)=O	100	–
C=C1C(=O)O[C@@H]2[C@@H]3[C@@](C)(CC[C@@H]12)[C@@H](O)C[C@H]1O[C@@]31C	200	–
C=C1C(=O)OC2[C@H]3O[C@]3(C)CC/C=C(/C)CC[C@@H]12 (stereo not given in full)	20	–
C=C(C)C(=O)O[C@H]1[C@H]2C(=C)C(=O)O[C@@H]2[C@@H](O)C(=C)CC/C=C(/C=O)[C@@H]1OC	50	-1.3
C=C(C)C(=O)O[C@@H]1/C=C(/C=O)[C@H](OC)CCC(=C)[C@H](O)[C@H]2OC(=O)C(=C)[C@@H]21	10	-1
C=C1C(=O)O[C@@H]2[C@H]3C(CO)=CC(=O)C3=C(C)CC[C@@H]12	50	-1.69
C=C(C)C(=O)O[C@@H]1C[C@]2(C)CC[C@@](OC)(O2)/C(C)=C\[C@H]2OC(=O)C(=C)[C@@H]21	200	-2.3
C=C1[C@@H]2[C@H]3OC(=O)C(=C)[C@@H]3CC[C@](C)(O)[C@@H]2C[C@@H]1O	200	-2.3
C=C(C)C(=O)O[C@@H]1C[C@@](C)(O)[C@@H]2C(=O)C=C(C)[C@@H]2[C@H]2OC(=O)C(=C)[C@@H]21	20	-1.3
C=C1C(=O)O[C@@H]2C[C@H](C)[C@@H]3CC(=O)C(C)=C3C[C@H]12	50	–
C/C=C(\C)C(=O)O[C@H]1[C@@H]2[C@H](C)C(=O)O[C@@H]2C[C@@H](C)[C@@H]2C=CC(=O)[C@]21C	100	–
C=C1C(=O)O[C@@H]2C[C@@]3(C)[C@H](O)CC=C(COC(=O)C(C)C)[C@@H]3C[C@H]12	50	–
C=C1C(=O)O[C@@H]2C[C@@H](C)[C@@H]3[C@@H](OC(C)=O)C[C@@H](O)[C@@]3(C)C[C@H]12	200	–
C=C1C(=O)O[C@@H]2[C@H]3C(C)=CC[C@H](O)[C@]3(C)CC[C@@H]12	300	–
C=C1[C@H](O)C[C@H](O)[C@]2(C)CC[C@H]3C(=C)C(=O)O[C@@H]3[C@@H]12	100	–
C=C1C(=O)O[C@H]2CC(=C)[C@H](O)CC/C(C)=C/[C@@H](O)[C@H]12	50	–
C=C1C(=O)O[C@H]2[C@H]1[C@H](OC(=O)[C@@]1(C)O[C@H]1C)[C@@H](OC(C)=O)/C(C(=O)OC)=C\CC[C@@]1(C)O[C@@H]21	10	–
C=C1C(=O)O[C@@H]2C[C@@H](C)[C@@H]3C=CC(=O)[C@@]3(C)[C@@H](O)[C@H]12	10	–
C=C1C(=O)O[C@@H]2[C@H]3C(C)=CC[C@@H](O)[C@]3(C)CC[C@@H]12	100	–
C=C1C(=O)O[C@@H]2C[C@@H](C)[C@@H]3C=CC(=O)[C@@]3(C)[C@@H](OC(=O)C(C)C)[C@H]12	20	–
CC(=O)O[C@H]1[C@@H]2[C@H](C)C(=O)O[C@@H]2C[C@@H](C)[C@@H]2C=CC(=O)[C@]21C	200	–
C=C1C(=O)O[C@@H]2C[C@@]3(C)[C@H](O)CC[C@@](O)(COC(=O)C(C)C)[C@@H]3C[C@H]12	200	–
